Screens (PubChem)
T cell modulator = modulates CD8 T cell binding to vesicles. response (vesicle binding), % at 7 µM. 0.068% of 330,000 active. 2C CD8+ T cell-vesicle binding, flow cytometry; active compounds read low. AID 2052;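 active means response, share of CD8 T cells binding vesicles, and their 90th percentile fluorescence all below set limits, cut at about 80% in these data, passing the limit was not always enough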;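 further: values below 100% mean blocked vesicle binding to the CD8+ T cells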
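Read-out – percent CD8+ FL2 mean versus row control · System – murine 2C transgenic CD8+ T lymphocytes · Times – 1.5 h cell–vesicle binding at 37 °C, then 20 min icy labelling · Control set – naked vesicles low, QL9 vesicles with vehicle high · Detection – cytometric PE anti-B7-1 and Alexa647 anti-CD8 signals after 1% paraformaldehyde fixation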
PP5 primary = inhibitors of human protein phosphatase 5 (PP5) | P53041 | purified PP5c, OMFP substrate fluorescence | inhibition, % at 6.7 µM | 0.18% of 320,000 active | AID 1987;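 active means inhibition above the campaign's mean inhibition across all tested compounds plus 3 SD, cut at about 9.5% in these data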;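 further: 0% = DMSO only and 100% = 100 µM cantharidin control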
Target sequence (P53041 whole entry, looked up): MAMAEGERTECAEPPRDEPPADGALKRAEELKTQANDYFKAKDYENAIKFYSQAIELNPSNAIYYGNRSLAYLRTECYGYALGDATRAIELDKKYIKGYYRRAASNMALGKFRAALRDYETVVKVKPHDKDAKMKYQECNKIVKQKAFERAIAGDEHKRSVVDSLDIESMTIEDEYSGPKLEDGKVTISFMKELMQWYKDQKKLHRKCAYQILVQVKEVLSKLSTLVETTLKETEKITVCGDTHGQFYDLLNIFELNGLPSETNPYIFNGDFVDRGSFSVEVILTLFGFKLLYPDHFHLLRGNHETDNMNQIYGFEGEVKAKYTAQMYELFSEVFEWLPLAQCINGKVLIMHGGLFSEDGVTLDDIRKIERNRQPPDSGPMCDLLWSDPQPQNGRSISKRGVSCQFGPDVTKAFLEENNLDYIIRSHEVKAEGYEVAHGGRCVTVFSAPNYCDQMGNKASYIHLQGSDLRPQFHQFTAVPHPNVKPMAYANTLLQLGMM
PP1 counter = counter-screen for PP5 inhibitors: inhibitors of human PP1-alpha | purified PP1alpha, OMFP fluorescence | inhibition, % at 6.7 µM | 0.9% of 320,000 active | AID 2235;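 active means inhibition above the mean inhibition of all tested compounds plus 3 SD, computed separately for each screening campaign, cut at about 15% in these data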
m5-HT2A agonist = agonists of mouse serotonin 5-HT2A receptor (HTR2A). CHO-K1 mHTR2A beta-arrestin complementation, luminescence; percent of 30 µM serotonin response. activation, % at 7.6 µM. 0.66% of 360,000 active;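 active means activation above a run cutoff, the mean activation of all tested compounds plus 3 SD, cut at about 14% in these data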;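 further: 0% = plate median of compound wells and 100% = 30 µM serotonin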
GASC-1 inh = blocks human GASC-1 demethylase activity; GST-JMJD2C(1-420) H3K9me3 demethylation, DELFIA europium; inhibition, % at 2.35 µM; 0.069% of 330,000 active;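 active means more than half of a compound's replicate wells show inhibition beyond 50%, single wells judged on their own value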;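 further: signal counts dimethyl H3K9 product captured on neutravidin plate; 0% = median of DMSO wells and 100% = 0.3 times that DMSO median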
PP1 confirm = human PP1 phosphatase inhibition, confirmation | shares compounds with PP1 counter | inhibition, % at 6.7 µM | 52% of 1,900 active | AID 2358 | purified PP1alpha, OMFP substrate fluorescence;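 active means mean PP1 inhibition above a set limit taken from the earlier primary screen, cut at about 15% in these data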
PP5 inh counter = PP5 phosphatase inhibition, counter-screen for PP1 inhibitors; purified PP5c, OMFP fluorescence; inhibition, % at 6.7 µM; 4% of 1,900 active; AID 2360; shares compounds with PP1 counter;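 active means mean PP5 inhibition over triplicate wells above about 9.5% taken from the earlier PP1 screen, limit read from the data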
The depositor's hits bear a star; i = inactive; x = not tested or not shown. Compounds with a hit are over-represented: about 1.7% of the library has one in this group of screens.

SMILES | T cell modulator | PP5 primary | PP1 counter | m5-HT2A agonist | GASC-1 inh | PP1 confirm | PP5 inh counter
CN(C(=O)COC(=O)CNC(=O)c1cccs1)c1c(N)n(Cc2ccccc2)c(=O)[nH]c1=O | 498 | -1 | 1 | -3 | -2 | x | x
Cc1ccc(NC(=O)Cn2c(O)c(N=NC(N)=S)c3ccccc32)cc1 | 342 | 1 | 21* | -2 | 2 | 10 | -6
O=C(O)C(c1ccccc1)N1C(=O)c2ccccc2C1=O (configuration not stated) | 179 | 2 | -3 | 7 | -9 | x | x
Cc1ccc(Nc2cc(C)nn2-c2nc(C)cc(=O)[nH]2)cc1 | 343 | 3 | 26* | -12 | 1 | 20* | 1
O=C(NCc1ccncc1)C(=O)N/N=C/c1ccc(OCc2ccccc2)cc1 | 309 | 0 | 38* | 8 | 11 | 32* | 5
CCOc1cc(C2C(C(=O)c3ccco3)=C(O)C(=O)N2CCc2ccccc2)ccc1O (configuration not stated) | 308 | 1 | 20* | -1 | -3 | 22* | -1
CCN(CC(=O)Nc1ccc(NC(C)=O)cc1)C(=O)c1ccc(=O)[nH]c1 | 230 | -1 | -1 | 3 | 1 | x | x
O=C(CCN1C(=O)/C(=C/c2ccccc2)SC1=S)Nc1ccccn1 | 511 | 0 | -2 | -7 | 12 | x | x
COC(=O)C[C@H]1CC[C@@H](NC(=O)Nc2cccc(OC)c2)[C@@H](CO)O1 | x | x | x | -3 | x | x | x
Cc1ccc(S(=O)(=O)N2[C@@H](c3ccc(F)cc3)C(C(=O)O)=CC[C@H]2c2ccc(C(C)C)cc2)cc1 | 570 | 4 | 19* | 3 | -4 | 12 | 3
Cc1ccc(S(=O)(=O)N2CCC3(CC2)CC(=O)c2ccccc2O3)cc1 | 320 | 0 | 1 | -2 | 15 | x | x
CCc1nnc(NC(=O)c2ccc(S(=O)(=O)N(CC(C)C)CC(C)C)cc2)o1 | 310 | 1 | 25* | -1 | x | 30* | -2
COc1ccc(N=CC2CCCCC2=O)c([N+](=O)[O-])c1 (configuration not stated) | x | x | x | -6 | x | x | x
Cc1ccc(-n2nc(C(=O)O)cc2-c2ccccc2)cc1 | 424 | -1 | 33* | 0 | -5 | 31* | -4
COC(=O)CSc1ccc(S(=O)(=O)N2CCOCC2)cc1[N+](=O)[O-] | 370 | 0 | 0 | 2 | 0 | x | x
Cn1cnnc1SCC(=O)Nc1ccc(OCc2ccccc2)cc1 | 275 | 1 | 24* | -5 | 3 | 4 | -3
CCCCCCSc1cccc(-c2nc3cc(C)ccn3c2NC2CCCCC2)c1 | 675 | 4 | 19* | -5 | 2 | 4 | 0
O=C(CSc1nc(O)cc(=O)[nH]1)N1c2ccccc2CCc2ccccc21 | 136 | 1 | 28* | 6 | -3 | -3 | -4
O=C(NCC1CCCN1S(=O)(=O)c1cccs1)c1ccccc1F (configuration not stated) | 322 | 0 | 5 | 5 | -1 | x | x
Cc1ccc(-n2nc(C(=O)O)cc2-c2ccc(Cl)cc2)cc1 | 243 | -2 | 47* | -1 | -1 | 47* | 3
CC(C)NC(=O)C1(C)CN(S(C)(=O)=O)CC(=O)N1CCCn1ccnc1 (configuration not stated) | x | x | x | 0 | x | x | x
S=c1nccc(-c2ccc3c(c2)CCO3)[nH]1 | 440 | -3 | -6 | -5 | 2 | x | x
CN(c1ccccc1)S(=O)(=O)c1cc(C(=O)NCCCn2ccnc2)ccc1Cl | 248 | 0 | -5 | -1 | -8 | x | x
Cc1c(C(=O)Nc2ccccc2F)sc2ncn(CC(=O)N3CCCCC3)c(=O)c12 | 636 | -8 | 4 | 5 | -1 | x | x
COC(=O)CCC(=O)OC1(C)C(=O)C2=CN(CCCCO)C(c3ccc(OC)cc3)=CC2=C(Br)C1=O (configuration not stated) | 238 | 9 | 3 | x | -4 | x | x
SMILES | T cell modulator | PP5 primary | PP1 counter | m5-HT2A agonist | GASC-1 inh | PP1 confirm | PP5 inh counter
N#CC1=C2N=C(N)c3c(sc4c3CCCCC4)N2C2=C(C(=O)CCC2)C1c1ccccc1 (configuration not stated) | 274 | 4 | 18* | -2 | 18 | 6 | -2
CN1CCc2nc3sc(C(=O)C45CC6CC(CC(C6)C4)C5)c(N)c3cc2C1 | 304 | -1 | 29* | 4 | x | 7 | 1
O=C(NCC1OCCc2ccccc21)c1ccc(NC(=O)c2ccccc2Cl)cc1 (configuration not stated) | 249 | 0 | 0 | -3 | -1 | x | x
CCCOc1ccc(-c2c(C(=O)N/N=C/c3cccnc3)nnn2-c2nonc2N)cc1 | 375 | 2 | 27* | -4 | 2 | 21* | -5
CC(C)(C)c1cc(Br)ccc1OCC(=O)Nc1ncn[nH]1 | 726 | 0 | 23* | -2 | 4 | 20* | -2
CCN1CCN(Cc2ccc(NC(=O)c3cc(NC(=O)c4cncc(-c5ccc(C#N)cc5)c4)cc(OC)c3)cc2C(F)(F)F)CC1 | x | 5 | 51* | 7 | 0 | 15 | 0
Cc1[nH]c2ccccc2c1C(=O)C(C)OC(=O)C1CCC1 (configuration not stated) | 223 | 5 | 28* | -7 | 0 | 0 | -1
COc1ccc(OC)c(NC(=O)CSc2nnc(-c3ccco3)n2-c2ccccc2)c1 | 143 | 3 | -4 | -4 | 6 | x | x
COc1ccc(NS(=O)(=O)c2ccc(N/N=C(\C)c3ccncc3)c([N+](=O)[O-])c2)cc1 | 240 | 4 | 24* | 4 | -1 | 16* | 6
CN(C(=O)Nc1ccc(Cl)cc1Cl)C1CCCC1 | 171 | 1 | -2 | 0 | -2 | x | x
O=C(N/N=C/c1ccccn1)c1cc(-c2ccc3ccccc3c2)n[nH]1 | 385 | 4 | 28* | -2 | -9 | 62* | 6
CCOC(=O)C1CCCN(C(=O)Nc2c(-c3ccccc3)noc2C)C1 (configuration not stated) | 418 | -1 | 0 | 6 | -4 | x | x
S=C(c1cn(CCOc2ccccc2)c2ccccc12)N1CCCC1 | 198 | -2 | 1 | -8 | 8 | x | x
CN1CCN(C(c2ccc(Cl)cc2)c2cc(Cl)c3cccnc3c2O)CC1 (configuration not stated) | 342 | 2 | 22* | -31 | -10 | -3 | 1
CC1=CN2CC(O)CN=C2C=C1 (configuration not stated) | 374 | 1 | 2 | 3 | -2 | x | x
CC(C)(C)C(=O)N1CCN(c2ccc([N+](=O)[O-])c(-n3nc(-c4ccccc4)c4ccccc4c3=O)c2)CC1 | 213 | 3 | 22* | 4 | -3 | 11 | 5
O=C(Nc1cccc(C(F)(F)F)c1)c1ccc2nc(-c3ccco3)c(-c3ccco3)nc2c1 | 269 | 1 | 32* | 16* | 27 | 11 | 0
